First the molecules themselves.
B1: tRNA (parent)
chain: GUUCCGUUGGCGUAAUGGUAACGCGUCUCCCUCCUAAGGAGAAGACUGCGGGUUCGAGUCCCGUACGGAACG

Variants at the floor of the assay were thinned out.

The variants in the data set derive from B1. Kind of data set: yeast fitness relative to wild type (ratio to wild type); higher = fitter; tRNA-Arg(CCU), competitive growth, 37 C, YPD. In outline: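 A pool of Saccharomyces cerevisiae strains, each with a tRNA-Arg(CCU) gene variant at the native genomic locus, was competed in YPD at 37°C for 24 hours across six parallel replicates. The variants had been chemically synthesised at a 3% per-site mutation rate over 69 sites, and gene amplicons before and after competition were read by 100-nucleotide paired-end sequencing. Darwinian fitness relative to wild type rested on changes in genotype frequencies. Genotypes required ≥ 100 starting reads, and estimates < 0.5 were set to 0.5.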
Consider GUUCCGUUGGCGUAAUGGUUCCGCGUAUCCCUCCUAAGGAAAAGACUGCGGGUUCGAGUCCCGUACGGAACG [A20U A21C C27A G41A], for which the yeast fitness was no more than 0.5.

Consider GUUCCGUUGGCGUAAUGGUAACGCGUCUCCCUCCUAAGGAGACGAUUGCGGGUUCCAGUCCCGUACGGAACG [A43C C46U G56C], for which the yeast fitness came to 0.506. Next, GUUUCCUUGGCGUAAUGGUAACGCGUCUCCCUACUAAGGCAAAGACUGCGGGUUCGAGACCCGAAGGGAACG [C4U G6C C33A A40C G41A U59A U64A C66G]: no more than 0.5; GUUCCGUUGGCGUAACGGUAACGUGUCUCCCUCCUAAGGAGAAGACUGCGGGUUCGAGUCCCGUACGGAACG [U16C C24U]: 0.882.

For the variant GUUCCGUUGGCGUAAUGGUAACACGUCUCCCUCCUAAGGAGAAGACUGCGGGUUCGAGUCCCGUACGGAUCG [G23A A70U], the yeast fitness amounted to 0.854.

For GUUCCGUUGGCGUAAUGGUAACGCGUCUCCCUCCUAAGGAGAAGACUGCCGGUUCGAGACCCGUACGGAACG [G50C U59A], the yeast fitness came to 0.703.

GUUCCGUUGACGUAAUGGUAACGCGUCUCCCCCCUAAGGAGAAGACUGCGGGUUCGAGUCCCGUACGGAACG [G10A U32C]: the yeast fitness was determined as 0.786.

In the case of GUUCCGUUGGCGUAAUGGUAUCGCGUCUCCCUGCUAAGGAGAAGACUGCGGGUUCGCGUCCCGUACGGAACG [A21U C33G A57C], the yeast fitness was no more than 0.5. Turning to GUUCUGUUGGCGUAAUGGUAACGCCUCUCCCUCCUAAGGAGUAGACUGCGGGUUCGAGUCCCGUACGGAACG [C5U G25C A42U], the yeast fitness worked out at 0.639. Next, GUUCCGUUGGUAUAAUGGUAACGCGUCUCCUUCCUAAGGAGAAGACUGCGGGCUCGAGUCCCGUACGGUACG [C11U G12A C31U U53C A69U]: no more than 0.5; GUUCCGUUGGCGUAAUGGUAACGUGUCUCCCUCGUAAGGGGAAGACUGCGGGUUCGAGUCCCGUACGGAACG [C24U C34G A40G]: no more than 0.5; GUUCCGUUGGCGUAAUGGUAACGCGUCUUCCUCCUAAGGAGAACACUGCGGGUUCGAGUCCCGUACGGAACG [C29U G44C]: 0.825. Next, GUUUCGUUGGCGUAAUGGUAACGCGUCUACGUCCUAAGGAGCAGUCUGCGGGUUCGAGUCCCGUACGGUACG [C4U C29A C31G A42C A45U A69U]: no more than 0.5; GUUCUGUUGGUGUAAUGGUAACGCGUCUUGCUCCUAAGGAGAAGACUGCGGGUUCGAGUCCCGUACGGACCG [C5U C11U C29U C30G A70C]: no more than 0.5; GUUCCGUUGACGUAAUGGUAACGCGUCUCCUUCCUAACGAAAAGACUGCGGGUUCGAGUCCCAUACGCGACG [G10A C31U G38C G41A G63A G68C A69G]: no more than 0.5.

In the case of GUUCUGUUGGCGUAAUGCUAAUGCGUCUCCCUCCUAAGGAGAAGACUGCAGGUUCGAGUCCCGUACGGAACG [C5U G18C C22U G50A], the yeast fitness was found to be 0.572. Regarding GUUCCGUUGCCGUAAUGGUAACGCGUCUCGCUCCUAAGGAGAAGACUGCGGGUUAGAGUCCCGUACGGAACG [G10C C30G C55A], the yeast fitness is no more than 0.5.

In the case of GUUCCGGUGGCGUAAUGGUACCGCGUCUCCCUCCUAAGGAGAACACUGCGGGUUCGAGUCCCGUACGGAACG [U7G A21C G44C], the yeast fitness came to 0.545.

With GUUUCGUUGGCGCAAUGGUAACGCGACUCCCUCCUAAGGAGAAGACUGCGGGUUCGAGUCCCCUACGGAACG [C4U U13C U26A G63C], the yeast fitness was no more than 0.5.

Consider GUUCCCAUGGCGUAAUGGUAACGCGUCUCCCUCCUAAGGAGAAGAUUGCGGGUUCGAGUCCCGUACGGAACG [G6C U7A C46U], for which the yeast fitness worked out at 0.577.

Take GUUCCGUUGGCGUAAUAGUAACGCGUCUCCCUCCUAAGGACAGGACUGCGGGUUCGACUCCCGUACGGAACG [G17A G41C A43G G58C]: the yeast fitness is no more than 0.5.

Consider GUUCCGUUGGCGUAAUGGUAACGCGUCUCCCUCCUAGGGAGAAGACUGCGGGUCCGAGUCCCGUUCGGAACG [A37G U54C A65U], for which the yeast fitness was no more than 0.5.

Take GUUCCGUAGGAGUAAUGGUAACGCGUUUCCCUCCUAAGGAGAAGACUGCGGGUUCGAGUCCCGUACGGAACG [U8A C11A C27U]: the yeast fitness amounted to 0.546. Next, GUUCCGCUGGCGUAAUGGUAACGCGUCUCGCUCCUAAGGAGAAGACUGCGGGUUCGACUCCCGUAUGGAACG [U7C C30G G58C C66U]: no more than 0.5; GUUCCGUUGGCGUACUGGUAACGCGUCUCCCUCCUAAGGAGGAGACUGAGGGUUCGAGUCCCGUACGGAACG [A15C A42G C49A]: 0.605; GUUCCGUUGGCGUGAUGGUAACGCGGCUCCCUCCUAAGAAGAAGACUGCGGGUUCGAGUCCCGUACGGAACG [A14G U26G G39A]: no more than 0.5.

As for GUUCCGUUGGUGUAAUGGUAACGCGUCCCCCUCCUAAGGAGAACACUGCGGGUUCGAGUCCCGUACGGAACG [C11U U28C G44C], the yeast fitness was determined as 0.557. Next, GUUCCGUUGGCGUAAUGCUGACGCGUCUCCCUCCUAAGGAGAAGACUGCGGGUUUGAGUCCCGUACCGAACG [G18C A20G C55U G67C]: no more than 0.5. With GUUCCGUUGGCGUAAUGGUAACGCGUCUCCCUGCUAAGGAGAAGACUGCGGGUUCGAGUCCCGUAAGGAACG [C33G C66A], the yeast fitness is no more than 0.5.

Consider GUUCCGUUGGCGUAAUGGUAACGCGUCUCCCUCCUAAGGAGAAGACUGCCAGUUCGAGUCCCGUACGGAACG [G50C G51A], for which the yeast fitness was found to be 0.76.

Consider GUUUCGUUGGCGUAAUGGUAACGGGUCUCCCUCCUCAGGAGAAGACUGCGGGUUCGAGUCCCGUACGGACCG [C4U C24G A36C A70C], for which the yeast fitness is no more than 0.5.

Regarding GUUCCGUUGGCGUAAUGGUAACGCGUCUCCCUCCAAAGGAGAAGACUGCGGAUUCGAGUCCCGUACGGAACG [U35A G52A], the yeast fitness came out at 0.532. The same measure for GUUCCAUUGGCGUAAUGGUAACGUGUCUCCCUCCUAAGGAGAAGACUGCGGGUUCGAGUCCCGUACAGAACG [G6A C24U G67A]: 0.72; for GUUCCGUUGGCCUAAUGGUAACGCGUCUCCCUCCUAAGGAGAAGACUGUGGCUUCGCGUCCCGUCCGGAACG [G12C C49U G52C A57C A65C]: 0.53. Next, GUUGCGUUGGCGUAAUGGUAACGCGUCUCUCUCCUAAGGAGAAGACUGCGGGUUCGAGUCCCGUACGGAACG [C4G C30U]: 0.852; GUUCCAUUGGCGUAAUGGUAACGCGUCUCCCUCCUAAAGAGAAGACUGCGGGUUCGAGUCCCGUACGGAACG [G6A G38A]: 0.812. The same measure for GUUCCGUAGGCGUAAUGGUAACGCGUCUCGCUCCUAAGGAGAAGACUGCGGGUUCGAGACCCGUACGGAACG [U8A C30G U59A]: no more than 0.5; for GUUCCGUUGGCGUAAUGGUAACGCGUCUGCCUCCUAAGGAGAAGACAGCGGGUUCGAGUCCCGUAAGGAACG [C29G U47A C66A]: 0.532.

The values above are taken from the RNAGym collection of RNA variant scans (doi:10.1126/science.aae0568).
